# Source: PubChem BioAssay
# Only some compounds are listed: those with a hit (about 1.2% of all), similar ones and a draw of the others.
# RBBP9 inh: blocks human serine hydrolase RBBP9 | O75884 | AID 1515 | inhibition, % at 7.94 µM | recombinant RBBP9, FP-Rh probe fluorescence polarization | actives 0.2% (n = 220,000);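 active = inhibition above the campaign mean of all tested compounds plus 3 SD, cut at about 14% in these data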;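 also: plate controls were DMSO wells with RBBP9 for no effect and wells lacking RBBP9 protein for full effect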
#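 Test system: recombinant human RBBP9; Timing: 30 min then 45 min, 25 °C; Detection: fluorescence polarization; Control set: RBBP9 with DMSO as uninhibited control, no-protein wells as full inhibition; Compound dosing: one concentration, 7.94 µM nominal, 0.794% DMSO; Probe or stimulus: FP-Rh activity-based probe, 375 nM before mixing.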
# Rad51 HR inh: Rad51 (human) homologous recombination inhibition; Q06609; hRad51 DNA strand exchange, fluorescence dequenching; inhibition, % at 10 µM; actives 0.085% (n = 200,000);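 active = inhibition above 40% at the single screening dose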;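 also: 0% = DMSO control wells and 100% = blanks with heterologous ssDNA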
#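 Test system: preformed human Rad51 ssDNA filaments; also added: Donor/quencher-labelled 47-bp dsDNA substrate; doses: 10 µM final, single point; times: 37 °C 15-min filament assembly, 30-min compound preincubation, 15-min exchange; detection: FRET fluorescence dequenching, excitation 485 nm, emission 520 nm; read-out basis: Fluorescence-based percent inhibition, control- and blank-normalised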
# FID counter: counter-screen for HCV NS3 helicase inhibitors: DNA intercalator displacement | actives 0.17% (n = 290,000) | DNA fluorescent intercalator displacement, fluorescence | inhibition, % at 7.9 µM; in the data active = inhibition above about 37%;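 also: 0% = vehicle and 100% = reference compound; higher means more ethidium bromide displaced from hairpin DNA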
# Wee1 stabilizer: human Wee1 degradation inhibition, primary screen; reporter increase, % at 5 µM; AID 1321; P30291; actives 1.2% (n = 220,000); HeLa Luc-Wee1K328M stability, luciferase luminescence; 100% = proteasome inhibitor MG132 effect;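 active = activation above the mean of all tested compounds plus 3 SD, set per screening run, cut at about 8.8% in these data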;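 also: cells exposed to compound for 20 h before luminescence read; 0% = DMSO alone and 100% = MG132 at 30 µM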
# Target sequence (P30291 whole entry K328M): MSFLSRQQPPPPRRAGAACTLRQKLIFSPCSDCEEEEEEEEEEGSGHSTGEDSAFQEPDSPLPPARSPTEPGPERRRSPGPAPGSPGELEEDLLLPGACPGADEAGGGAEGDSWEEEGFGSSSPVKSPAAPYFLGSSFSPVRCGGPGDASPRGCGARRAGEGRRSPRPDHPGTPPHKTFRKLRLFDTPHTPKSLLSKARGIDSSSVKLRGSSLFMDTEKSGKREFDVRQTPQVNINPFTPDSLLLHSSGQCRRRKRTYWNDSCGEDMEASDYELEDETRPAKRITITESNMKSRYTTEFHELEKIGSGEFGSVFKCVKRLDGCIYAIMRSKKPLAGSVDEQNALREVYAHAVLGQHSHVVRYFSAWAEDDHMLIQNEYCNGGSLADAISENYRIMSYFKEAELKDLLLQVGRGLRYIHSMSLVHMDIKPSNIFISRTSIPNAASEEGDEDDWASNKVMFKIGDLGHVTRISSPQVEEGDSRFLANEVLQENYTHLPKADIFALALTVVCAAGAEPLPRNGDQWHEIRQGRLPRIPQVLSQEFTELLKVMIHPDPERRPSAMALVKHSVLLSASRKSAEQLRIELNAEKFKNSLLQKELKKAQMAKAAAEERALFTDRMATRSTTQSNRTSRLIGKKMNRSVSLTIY
# Starred values were filed as active, the others as inactive; / = no result given; ! = a repeat was not active.
SMILES,RBBP9 inh,Rad51 HR inh,FID counter,Wee1 stabilizer
Cc1[nH]c2ccccc2c1C(=O)CSC(=S)N(C)C,-2.6,-1.8,-2.5,9.1*
C#CCOCCOCCOCCNc1nc(N2CCN(C(=O)[C@H](Cc3cc4ccccc4[nH]3)n3cc([C@@H](N)C(C)CC)nn3)CC2)nc(N2CCN(C(=O)[C@H](CCCCN)n3cc([C@@H](N)CO)nn3)CC2)n1 (some centres not stated),-8.5,/,55.1*,-0.5
O=C(O)/C=C/c1cn(Cc2ccccc2)nc1-c1ccccc1,-9.3,44.4*,-0.7,-2.3
CN(C)c1cc(-c2ccc(Cl)cc2Cl)oc(=O)c1Cl,-3.0,-6.0,-10.8,-0.2
CCOC(=O)N1CCN(C(=O)CCc2ccc(S(=O)(=O)NC(C)(C)C)cc2)CC1,/,/,-31.9,/
Cc1ccc2nc(N/C(=N/S(=O)(=O)c3ccc(F)cc3F)c3ccccc3)sc2c1,-7.7,/,-25.3,9.0*
COc1ccccc1C(C)NC(=O)c1cc(=O)[nH]c2ccccc12 (configuration not stated),/,/,-2.7,/
Cc1ccc(C)c(N2CCN(C(=O)CCS(=O)(=O)c3ccc4c(c3)oc(=O)n4C)CC2)c1,/,/,-46.5,/
COc1ccc(-n2nc([N+](=O)[O-])c(=NCCc3ccc(Cl)cc3)n2O)cc1,3.1,/,1.4,2.2
CCOC(=O)N1CCC(NC(=O)CCC(=O)N2CCOc3ccc(C)cc32)CC1,-3.1,1.0,-27.8,10.3*
Nc1ccc(-c2nc3cc([N+](=O)[O-])ccc3o2)cc1,-4.6,/,6.3,1.8
O=C1N=c2ccccc2=C1c1sc(Nc2cccc(O)c2)nc1O,/,/,39.3*,/
COc1ccc(-c2coc3cc(OC)cc(O)c3c2=O)cc1,1.1,/,-2.5,2.2
CC(OC(=O)c1nsc(Cl)c1Cl)C(=O)NCCc1ccccc1 (configuration not stated),/,/,-17.9,/
COc1cccc2c1C(=O)c1c(O)c3c(c(O)c1C2=O)C[C@@](O)(C(=O)CO)C[C@@H]3O[C@H]1C[C@H](N)[C@H](O)[C@H](C)O1,10.1,65.8*,58.6*,-3.2
CC(=O)c1c(C)[nH]c(C(=O)Nc2ccc(F)cc2F)c1C,/,/,-7.2,/
CCCN1C=CC(=C/C=C(\C#N)C(=O)OCC)C=C1,-2.6,-231.4,3.9,11.8*
CN(Cc1cccs1)C(=O)c1ccc(S(=O)(=O)NCc2ccco2)cc1,3.9,44.1*,-12.2,-0.7
Cc1ccccc1OCc1n(CC(=O)OC2CC(C)CCC2C(C)C)c2ccccc2[n+]1C (configuration not stated),-7.3,17.0,37.9*!,-1.2
O=C(CSc1nncs1)NC(=O)NC1CCCC1,-1.3,2.7,-1.2,-4.0
Cc1ccc(NC(=O)COC(=O)C2=COCCO2)cc1,-9.8,5.6,0.2,-1.4
Cc1ccc(S(=O)(=O)Nc2ccc(N(C)S(=O)(=O)c3ccc(C)cc3)cc2)cc1,-8.8,-7.4,-19.9,10.2*
Cc1ccc(C(=O)N/C(=C/c2ccc(-c3cccc([N+](=O)[O-])c3)o2)C(=O)NC(C)C)cc1,-7.5,/,1.2,-1.3
CO/N=C/NC(=O)c1c(OC)ccnc1Oc1ccc(F)cc1,-2.7,8.0,71.1*,0.2
O=C(Nc1nc2ccc(S(=O)(=O)N3CCCC3)cc2s1)C1CCCCC1,-9.0,/,-5.9,10.5*
SMILES,RBBP9 inh,Rad51 HR inh,FID counter,Wee1 stabilizer
Cc1ccc(C(=O)Nc2cc(C(C)C)c(O)c(C(C)C)c2)cc1,-8.4,4.7,-19.7,-0.7
C#CCOCCOCCOCCNc1nc(N2CCN(C(=O)[C@H](CCCCN)n3cc([C@@H](N)CO)nn3)CC2)nc(N2CCN(C(=O)[C@H](Cc3cc4ccccc4[nH]3)n3cc([C@@H](N)CC(C)C)nn3)CC2)n1,11.5,/,48.9*,0.7
CCc1ccc(C2c3[nH]c4ccccc4c3CCN2C(=O)CN2CCN(CC)CC2)cc1 (configuration not stated),11.9,/,30.8,-1.8
CCOc1ccc(NCc2cccn2-c2nnc(N3CCC(C(=O)NCCCN4C(C)CCCC4C)CC3)s2)cc1 (configuration not stated),/,/,41*,/
O=C1NC(c2ccc3c(c2)OCO3)Nc2ccccc21 (configuration not stated),6.2,-3.1,3.7,11.3*
Cc1cc(C)cc(NC(=O)N2c3ccccc3NC(=O)CC2C)c1 (configuration not stated),3.0,22.8,-23.4,9.6*
CCCCC(CC)CNC(=O)C1CC=CCC1C(=O)O (configuration not stated),-4.2,3.6,-5.0,0.2
O=[N+]([O-])c1ccc2nc(NS(=O)(=O)c3ccc(F)cc3)sc2c1,/,/,-10.4,/
Cc1cccc(CCNC(=O)Cn2ncc3c([nH]c4ccccc43)c2=O)c1,/,/,-6.1,/
COCCn1c(CN2CCN(c3ccccc3)CC2)nc2c1c(=O)n(C)c(=O)n2C,-1.3,-5.7,-9.2,2.3
CCN(C(=O)COC(=O)c1cc(-c2ccccc2)nn1-c1ccccc1)C1CCS(=O)(=O)C1 (configuration not stated),-11.2,4.2,-19.9,10.0*
Cc1onc(-c2ccc(Cl)cc2Cl)c1-c1csc(N/N=C/c2ccccc2Cl)n1,-11.6,-17.8,-3.1,9.7*
CN(C)c1ccc(C(=O)/C=C/c2ccco2)cc1,-6.7,-5.1,-12.8,9.4*
